Legend:
PH domain of Akt2 = molecular target: T1, PH domain of Akt2 (Homo sapiens, UniProt P31751); test: SPR competitive binding assay, displacement from PtdIns
T1 sequence (P31751 5-108 limits assumed): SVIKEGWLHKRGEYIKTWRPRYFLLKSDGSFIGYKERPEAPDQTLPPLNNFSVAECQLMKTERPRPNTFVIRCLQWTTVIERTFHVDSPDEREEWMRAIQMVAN

PH domain of PDPK1 = molecular target: T2, PH domain of PDPK1 (Homo sapiens, UniProt O15530); test: SPR competitive binding assay, displacement from PtdIns; details: for binding to the PH domain of PDKP1: at concentrations up to 50 µM
T2 sequence (O15530 459-550 limits assumed): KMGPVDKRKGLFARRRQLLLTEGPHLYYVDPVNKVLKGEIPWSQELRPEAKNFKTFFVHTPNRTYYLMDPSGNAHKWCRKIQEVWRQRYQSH
How it was run: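 Binding was measured by SPR on a Biacore 2000 with streptavidin chips carrying biotin-labelled PtdIns(3,4,5)P₃ liposomes. Expressed recombinant human PDPK1 PH domain was competed with increasing test compound concentrations. Ki was the concentration displacing 50% of the PH domain bound to the liposomes without drug. Values are means of 4 determinations.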

[1] = system: BxPC-3 pancreatic, MCF-7 breast or A-549 NSCL cancer xenografts; test: Antitumor activity, effect of the carbon chain length; assay type: in vivo, mouse; details: 200 mg/kg oral gavage twice a day for 10 days; BxPC-3, MCF-7, A-549 xenografts
How it was run: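 Female scid mice received about 10⁷ log-phase cells in 0.2 ml PBS subcutaneously in the flank. MCF-7 cells were given in Matrigel, with a 60-day 17-β-estradiol pellet implanted the day before. Mice were stratified into groups of 8 with similar mean tumor volumes. Test compound was given orally in 0.1 ml sesame seed oil; controls received vehicle. Calipers were read twice weekly, with volume = d_short² × d_long ÷ 2. Growth rate over the dosing period was compared with control by Student's t-test. T/C is the treated growth rate as a percent of control.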

[2] = system: PtdIns-3-K/PDPK1/Akt signaling in PC-3 prostate cells; test: Reverse phase protein array in PC-3 cells; assay type: cell-based, human; details: 0.1 µM, 16 hours, RPPA
How it was run: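 PC-3 cells were held in serum-free medium for 8 hr. They were then exposed for 16 hr to test compound at 0.1–10 µM, to wortmannin, or to DMSO vehicle. Lysate protein was analysed by quantitative reverse phase protein array with 74 validated PtdIns-3-K/Akt/PDPK1 pathway antibodies. Values are means of 3 determinations, expressed relative to DMSO control.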

[3] = SPR displacement assay, in words

CCCCCCCCCCCCCCCCCCOCC(COP(=O)([O-])OCC[N+](C)(C)C)OC (stereo not shown) [edelfosine]
binding to the PH domain of Akt (PH domain of Akt2; at concentrations up to 50 µM): None of these compounds bound | binding to the PH domain of PDKP1 (PH domain of PDPK1): None of these compounds bound

NC1(c2ccc(-c3nc4ccn5c(=O)[nH]nc5c4cc3-c3ccccc3)cc2)CCC1 [MK-2206]
binding to the PH domain of Akt (PH domain of Akt2; [3]): bound very weakly

CCCCc1ccc(S(=O)(=O)Nc2nncs2)cc1 [C-4]
antitumor activity (tumor growth rate) [1]: very little activity

CCCCCCCCCCCCCCc1ccc(S(=O)(=O)Nc2nncs2)cc1 [C-14]
binding to the PH domain of Akt (PH domain of Akt2; [3]): lower, although still appreciable, binding | binding to the PH domain of PDPK1 (PH domain of PDPK1; [3]): showed binding

COC[C@H]1OC(=O)c2coc3c2[C@@]1(C)C1=C(C3=O)[C@@H]2CCC(=O)[C@@]2(C)C[C@H]1OC(C)=O [wortmannin, reference compound]
phospho-Ser241-PDPK1 [2]: reduction | phospho-Ser473-Akt [2]: completely inhibited | phospho-Ser657-protein kinase C (PKC) [2]: decreased | phospho-Thr308-Akt [2]: reduction | total SGK1 [2]: decreased

CCCCCCCCCCCCCCCCc1ccc(S(=O)(=O)Nc2nncs2)cc1 [C-16]
binding to the PH domain of Akt (PH domain of Akt2; [3]): lower, although still appreciable, binding

CCCCCCc1ccc(S(=O)(=O)Nc2nncs2)cc1 [C-6]
antitumor activity (tumor growth rate) [1]: very little activity

CCCCCCCCCCCCCCCCCCc1ccc(S(=O)(=O)Nc2nncs2)cc1 [C-18]
binding to the PH domain of Akt (PH domain of Akt2; [3]): lower, although still appreciable, binding

CCCCCCCCc1ccc(S(=O)(=O)Nc2nncs2)cc1 [C-8]
antitumor activity (tumor growth rate) [1]: less activity

CCCCCCCCCCCCCCCCCCOP(=O)([O-])OC1CC[N+](C)(C)CC1 [perifosine]
binding to the PH domain of Akt (PH domain of Akt2; at concentrations up to 50 µM): None of these compounds bound | binding to the PH domain of PDKP1 (PH domain of PDPK1): None of these compounds bound

CN1N=C(N)c2cn([C@@H]3O[C@H](COP(=O)(O)O)[C@@H](O)[C@H]3O)c3ncnc1c23 [triciribine]
binding to the PH domain of Akt (PH domain of Akt2; at concentrations up to 50 µM): None of these compounds bound | binding to the PH domain of PDKP1 (PH domain of PDPK1): None of these compounds bound
